Measured values pooled from the literature.
Protocols differ between the studies behind these lines.
Oprk1: Kappa-type opioid receptor (Oprk1, Mus musculus, UniProt P33534)
MC4R: Melanocortin receptor 4 (MC4R, Homo sapiens, UniProt P32245)
BCHE: Cholinesterase (BCHE, Homo sapiens, UniProt P06276)

| SMILES | target | assay | system | conditions | quantity | result |
| --- | --- | --- | --- | --- | --- | --- |
| CC(C)[C@@H](CN1CCc2ccccc2C1)NC(=O)Cc1c[nH]c2ccccc12 | Oprk1 | ligand displacement, radioligand | – | 10 µM | inhibition | 89.1% |
| CCCC[C@H](NC(C)=O)C(=O)N[C@@H](C)C(=O)N[C@@H](Cc1c[nH]cn1)C(=O)N[C@@H](Cc1ccccc1)C(=O)N[C@@H](CCCNC(=N)N)C(=O)N[C@H](Cc1c[nH]c2ccccc12)C(=O)N[C@@H](CC(=O)O)C(=O)N[C@@H](CCCNC(=N)N)C(=O)N[C@@H](Cc1ccccc1)C(=O)N[C@@H](C(=O)N1CCC[C@@H]1C(N)=O)C(C)C | MC4R | cAMP, agonist | CHO-K1 | – | Emax | 100% |
| Cc1c(CC(=O)N[C@@H](CN2CCc3ccccc3C2)C(C)C)cccc1[N+](=O)[O-] | Oprk1 | ligand displacement, radioligand | – | 10 µM | inhibition | 95.1% |
| [2H]c1c([2H])c([C@]2([2H])CCCN2C(=O)C(C)(C)Oc2ccc3cn[nH]c3c2)c([2H])c([2H])c1C([2H])([2H])[2H] | Peripheral plasma membrane protein CASK (CASK, Homo sapiens, UniProt O14936) | binding, competition with immobilised ligand | – | 1 µM | remaining binding | 89% |
| COc1cc(/C=C/C(=O)O)ccc1OCc1cn(CC(=O)Nc2ccc(C)cc2)nn1 | BCHE | enzyme activity, inhibitor, Ellman | – | 40 µM | inhibition | 48.5% |
| CC(C)[C@@H](CN1CCc2ccccc2C1)NC(=O)c1cccc(-c2cccc(O)c2)c1 | Oprk1 | ligand displacement, radioligand | – | 10 µM | inhibition | 94.2% |
| COc1cc(/C=C/C(=O)O)ccc1OCc1cn(CC(=O)Nc2ccccc2C)nn1 | BCHE | enzyme activity, inhibitor, Ellman | – | 40 µM | inhibition | 44.6% |
| CN1CCC[C@H]1c1cccnc1 | Muscarinic acetylcholine receptor M5 (CHRM5, Homo sapiens, UniProt P08912) | ligand displacement | – | 50 µM | inhibition | -4.76% |
| COc1cc(/C=C/C(=O)O)ccc1OCc1cn(CC(=O)Nc2ccc(Cl)cc2)nn1 | BCHE | enzyme activity, inhibitor, Ellman | – | 40 µM | inhibition | 22.2% |
| CC(C)CC(=O)OC[C@H]1O[C@@](C#N)(c2ccc3c(N)ncnn23)[C@H](O)[C@@H]1O | MC4R | cell-free assay | – | 20 µM | inhibition | 6% |
